The source of these data is ChEMBL document CHEMBL4321820, “Identification and Optimization of Mechanism-Based Fluoroallylamine Inhibitors of Lysyl Oxidase-like 2/3” (J Med Chem, 2019).

For series [1], the system named is Mus musculus. Nature of the series: Antifibrotic activity in bleomycin-induced C57BL/6 mouse model of lung fibrosis assessed as reduction in Ashcroft score at 15 mg/kg, ip administered on day 7 to 27 measured on day 28 by H and E staining based microscopy. It is filed as functional, organism-based. An outline of the steps: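 Female C57BL/6 mice, 6-8 weeks old, under isoflurane received intranasal bleomycin sulphate 0.05 U/mouse in PBS; controls got PBS. Once-daily i.p. treatment days 7-27, n=12/group; imatinib 50 mg/kg i.p. as comparator. Sacrifice at day 28; lung fibrosis scored by Ashcroft score.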

Series [2] has as its system Mus musculus. Nature of the series: Effect on plasma ALT level in CCl4-induced BALB/c mouse model of liver fibrosis at 15 mg/kg, po administered once daily for 6 weeks. It is filed as ADME, organism-based. To be noted: in vivo, 1008 h. The procedure, abridged: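 CCl4 liver fibrosis in female BALB/c mice: CCl4 i.p. (1 mL/kg 25% in olive oil) twice weekly for 6 weeks, sacrifice 48 h after final injection. Oral once-daily dosing weeks 1-6 or weeks 4-6; imatinib 50 mg/kg daily weeks 1-6. ALT and AST measured in plasma.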

For series [3], the target named is T1, Lysyl oxidase homolog 2 (Mus musculus, UniProt P58022).
T1 sequence (P58022 whole entry): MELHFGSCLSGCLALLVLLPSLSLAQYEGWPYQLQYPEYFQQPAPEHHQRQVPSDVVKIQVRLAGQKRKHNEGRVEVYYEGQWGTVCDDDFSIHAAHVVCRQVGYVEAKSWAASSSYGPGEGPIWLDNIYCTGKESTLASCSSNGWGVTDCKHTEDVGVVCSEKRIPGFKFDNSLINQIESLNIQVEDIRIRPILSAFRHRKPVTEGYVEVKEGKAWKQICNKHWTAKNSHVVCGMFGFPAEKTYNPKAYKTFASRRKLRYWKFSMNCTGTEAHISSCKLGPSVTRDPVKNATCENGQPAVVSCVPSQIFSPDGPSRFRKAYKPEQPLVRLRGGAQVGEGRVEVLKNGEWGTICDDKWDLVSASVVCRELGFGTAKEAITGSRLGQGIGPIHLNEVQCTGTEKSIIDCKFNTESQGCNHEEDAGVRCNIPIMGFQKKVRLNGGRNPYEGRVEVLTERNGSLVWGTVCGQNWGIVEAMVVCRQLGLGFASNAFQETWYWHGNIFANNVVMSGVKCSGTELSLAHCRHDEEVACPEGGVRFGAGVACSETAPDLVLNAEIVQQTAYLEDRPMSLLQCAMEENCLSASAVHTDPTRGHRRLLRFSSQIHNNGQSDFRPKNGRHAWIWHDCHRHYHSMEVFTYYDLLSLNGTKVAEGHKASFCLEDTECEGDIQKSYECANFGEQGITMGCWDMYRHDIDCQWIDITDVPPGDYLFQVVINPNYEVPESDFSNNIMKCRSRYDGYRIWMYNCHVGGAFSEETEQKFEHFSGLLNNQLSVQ
The series can be described thus: Inhibition of recombinant mouse C-terminal His-tagged LOLX2 (26-776 residues) expressed in mouse myeloma cells using putrescine as substrate preincubated with enzyme for 30 mins followed by substrate addition and measured every 2.5 mins for 30 mins by Amplex-Red oxidation assay. The procedure, abridged:
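LOXL2 enzyme preincubated with compound for 30 min at 37 °C, then Amplex Red (120 µM) / HRP (1.5 U/mL) mix containing 5 mM putrescine added. Buffer: 1.2 M urea, 50 mM sodium borate, pH 8.2. H2O2 fluorescence (ex 565/em 590) read every 2.5 min for 30 min at 37 °C; BAPN 100 µM as positive control; n≥2.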

In series [4] the target is T2, Lysyl oxidase homolog 2 (Rattus norvegicus, UniProt B5DF27).
T2 sequence (B5DF27 whole entry): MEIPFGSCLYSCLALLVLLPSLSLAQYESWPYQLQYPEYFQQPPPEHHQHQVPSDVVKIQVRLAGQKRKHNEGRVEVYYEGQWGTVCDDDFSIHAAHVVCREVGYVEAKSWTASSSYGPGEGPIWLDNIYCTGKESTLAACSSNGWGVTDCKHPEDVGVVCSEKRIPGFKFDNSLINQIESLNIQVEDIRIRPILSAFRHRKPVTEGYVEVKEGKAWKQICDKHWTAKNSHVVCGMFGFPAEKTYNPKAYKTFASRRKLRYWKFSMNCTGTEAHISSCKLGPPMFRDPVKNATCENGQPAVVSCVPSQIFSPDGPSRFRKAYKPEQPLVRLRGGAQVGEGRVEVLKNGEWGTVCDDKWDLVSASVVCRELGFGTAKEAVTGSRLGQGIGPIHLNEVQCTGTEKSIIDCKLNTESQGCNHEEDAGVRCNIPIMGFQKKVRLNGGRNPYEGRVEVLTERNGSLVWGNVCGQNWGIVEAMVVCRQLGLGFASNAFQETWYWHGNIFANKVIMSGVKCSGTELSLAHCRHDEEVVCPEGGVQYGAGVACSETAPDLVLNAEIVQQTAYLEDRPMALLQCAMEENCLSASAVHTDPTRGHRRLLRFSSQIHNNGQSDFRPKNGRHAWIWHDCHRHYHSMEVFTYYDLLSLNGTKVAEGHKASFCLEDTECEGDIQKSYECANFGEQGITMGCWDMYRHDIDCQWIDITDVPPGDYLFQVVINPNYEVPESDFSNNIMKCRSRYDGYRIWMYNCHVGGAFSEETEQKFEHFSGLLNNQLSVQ
The series can be described thus: Inhibition of recombinant rat LOLX2 using putrescine as substrate preincubated with enzyme for 30 mins followed by substrate addition and measured every 2.5 mins for 30 mins by Amplex-Red oxidation assay.

Series [5] in a line: Stability in rat plasma assessed as half life. The class given is ADME, cell-free.
Series [6] is described as follows: Oral bioavailability in rat. To be noted: in vivo. It is filed as ADME, organism-based.

The source made the active and inactive calls. The calls are words filed in the database; no cut-off is given here.

Regarding `CCOC(=O)c1ccc2c(c1)c(-c1cccc(S(=O)(=O)N(C)C)c1)c(C)n2C/C(F)=C/CN.Cl`, in the series on Mus musculus [1], the inhibition result is “Active”. In the series with Mus musculus [2], the Activity result is reported as “Non-Toxic”.

In the case of `Cc1c(-c2cccc(S(=O)(=O)N(C)C)c2)c2cc(C(=O)O)ccc2n1C/C(F)=C/CN.Cl`, the IC50 at Lysyl oxidase homolog 2 [3] and at Lysyl oxidase homolog 2 [4] was 6 nM each time. The half-life in series [5] is over 2 h. This compound also returned a bioavailability in series [6] of under 1%.

A word on the IC50: it is the point on the concentration scale where inhibition reaches its midpoint. The half-life is the time in which the quantity being followed falls by half. What is called bioavailability is dose-corrected exposure relative to a reference, in per cent. High values mean good availability, low ones poor availability.
